Experimental data published in ChEMBL document CHEMBL3045256, “Design, synthesis, structure, and acaricidal/insecticidal activity of novel spirocyclic tetronic acid derivatives containing an oxalyl moiety” (2011).

Experiments:
Assay type in all cases: functional
Mythimna separata [1] = assay: Stomach toxicity against fourth-instar larval stage of Mythimna separata (Oriental armyworm) in compound-pretreated corn leaves assessed as mortality at 600 mg/kg at 25 +/-1 degC after 4 days
Method in brief: (§1)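 Foliar application to oriental armyworm. Single corn leaves were laid on moistened filter paper in Petri dishes. Bioassays were run at 25 ± 1 °C.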

Helicoverpa armigera = assay: Stomach toxicity against third-instar larval stage of Helicoverpa armigerain compound-pretreated corn leaves assessed as mortality at 600 mg/kg at 25 +/-1 degC after 4 days by leaf-dip method
Method in brief: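 Leaf-dip assay on cotton bollworm. Corn leaves were dipped in test solution and air-dried. The treated pieces were placed individually into 24-hole boxes. Run at 25 ± 1 °C.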

Ostrinia nubilalis = assay: Stomach toxicity against third-instar larval stage of Ostrinia nubilalis (European corn borer) in corn leaves assessed as mortality at 600 mg/kg at 25 +/-1 degC treated for 3-5 secs before larval infestation after 4 days by leaf-dip method; details: 96 h
Method in brief: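 Corn leaf disks (about 5 cm) were dipped for 3–5 s and air-dried. Each disk was placed in a 7 cm glass vessel with 10 third-instar corn borer larvae. Percentage mortality was scored 4 days after treatment. Controls were acetone-treated leaves. Run at 25 ± 1 °C.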

Tetranychus cinnabarinus [2] = assay: Acaricidal activity against larvae of Tetranychus cinnabarinus (carmine spider mite) in sieva bean leaves assessed as mortality at 10 mg/kg at 25 +/-1 degC treated for 3 secs measured after 4 days; details: 96 h
Tetranychus cinnabarinus [3] = assay: Acaricidal activity against eggs of Tetranychus cinnabarinus (carmine spider mite) in sieva bean leaves assessed as mortality at 5 mg/kg at 25 +/-1 degC treated for 3 secs measured after 4 days; details: 96 h
Tetranychus cinnabarinus [4] = assay: Acaricidal activity against larvae of Tetranychus cinnabarinus (carmine spider mite) in sieva bean leaves assessed as mortality at 5 mg/kg at 25 +/-1 degC treated for 3 secs measured after 4 days; details: 96 h
Mythimna separata [5] = assay: Stomach toxicity against fourth-instar larval stage of Mythimna separata (Oriental armyworm) in compound-pretreated corn leaves assessed as mortality at 50 mg/kg at 25 +/-1 degC after 4 days; method in brief: as §1
Mythimna separata [6] = assay: Stomach toxicity against fourth-instar larval stage of Mythimna separata (Oriental armyworm) in compound-pretreated corn leaves assessed as mortality at 100 mg/kg at 25 +/-1 degC after 4 days; method in brief: as §1
Plutella xylostella = assay: Stomach toxicity against third-instar larval stage of Plutella xylostella (diamondback moth) in cabbage leaves assessed as mortality at 200 mg/kg at 25 +/-1 degC treated for 3 secs before larval infestation after 4 days by leaf-dip method; details: 96 h
Method in brief: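 Cabbage leaf disks (6 cm × 2 cm) were dipped in test solution for 3 s and air-dried. Each disk was placed in a glass tube and given seven third-instar diamondback moth larvae. Percentage mortality was scored after 4 days. Controls were water and dimethylformamide. Each treatment was done three times at 25 ± 1 °C.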

Tetranychus cinnabarinus [7] = assay: Acaricidal activity against eggs of Tetranychus cinnabarinus (carmine spider mite) in sieva bean leaves assessed as mortality at 1 mg/kg at 25 +/-1 degC treated for 3 secs measured after 4 days; details: 96 h
Tetranychus cinnabarinus [8] = assay: Acaricidal activity against larvae of Tetranychus cinnabarinus (carmine spider mite) in sieva bean leaves assessed as mortality at 2.5 mg/kg at 25 +/-1 degC treated for 3 secs measured after 4 days; details: 96 h
Tetranychus cinnabarinus [9] = assay: Acaricidal activity against larvae of Tetranychus cinnabarinus (carmine spider mite) in sieva bean leaves assessed as mortality at 1 mg/kg at 25 +/-1 degC treated for 3 secs measured after 4 days; details: 96 h
Tetranychus cinnabarinus [10] = assay: Acaricidal activity against larvae of Tetranychus cinnabarinus (carmine spider mite) in sieva bean leaves assessed as mortality at 0.5 mg/kg at 25 +/-1 degC treated for 3 secs measured after 4 days; details: 96 h
Tetranychus cinnabarinus [11] = assay: Acaricidal activity against eggs of Tetranychus cinnabarinus (carmine spider mite) in sieva bean leaves assessed as mortality at 2.5 mg/kg at 25 +/-1 degC treated for 3 secs measured after 4 days; details: 96 h
Tetranychus cinnabarinus [12] = assay: Acaricidal activity against eggs of Tetranychus cinnabarinus (carmine spider mite) in sieva bean leaves assessed as mortality at 0.5 mg/kg at 25 +/-1 degC treated for 3 secs measured after 4 days; details: 96 h
Tetranychus cinnabarinus [13] = assay: Acaricidal activity against eggs of Tetranychus cinnabarinus (carmine spider mite) in sieva bean leaves assessed as mortality at 0.25 mg/kg at 25 +/-1 degC treated for 3 secs measured after 4 days; details: 96 h
Tetranychus cinnabarinus [14] = assay: Acaricidal activity against eggs of Tetranychus cinnabarinus (carmine spider mite) in sieva bean leaves assessed as mortality at 0.05 mg/kg at 25 +/-1 degC treated for 3 secs measured after 4 days; details: 96 h
Tetranychus cinnabarinus [15] = assay: Acaricidal activity against eggs of Tetranychus cinnabarinus (carmine spider mite) in sieva bean leaves assessed as mortality at 0.1 mg/kg at 25 +/-1 degC treated for 3 secs measured after 4 days; details: 96 h
Tetranychus cinnabarinus [16] = assay: Acaricidal activity against eggs of Tetranychus cinnabarinus (carmine spider mite) in sieva bean leaves assessed as mortality at 25 +/-1 degC treated for 3 secs measured after 4 days
Tetranychus cinnabarinus [17] = assay: Toxicity ratio of spiromesifen LC50 to compound LC50 for eggs of Tetranychus cinnabarinus (carmine spider mite) treated for 3 secs measured after 4 days
Tetranychus cinnabarinus [18] = assay: Ratio of mortality against eggs of Tetranychus cinnabarinus (carmine spider mite) to mortality against larvae of carmine spider mite

## C#CCOC(=O)C(=O)OC1=C(c2c(C)cc(C)cc2C)C(=O)OC12CCCC2
Mythimna separata [1]
  mortality at 600 mg/kg: 50%
Helicoverpa armigera
  mortality at 600 mg/kg: 20%
Ostrinia nubilalis
  mortality at 600 mg/kg: 70%
Tetranychus cinnabarinus [2]
  mortality at 10 mg/kg: 30%
Tetranychus cinnabarinus [3]
  mortality at 5 mg/kg: 30%
Tetranychus cinnabarinus [4]
  mortality at 5 mg/kg: 0%

## Cc1cc(C)c(C2=C(OC(=O)C(=O)Oc3ccccc3)C3(CCCC3)OC2=O)c(C)c1
Mythimna separata [5]
  mortality at 50 mg/kg: 0%
Helicoverpa armigera
  mortality at 600 mg/kg: 20%
Ostrinia nubilalis
  mortality at 600 mg/kg: 60%
Mythimna separata [6]
  mortality at 100 mg/kg: 100%
Tetranychus cinnabarinus [2]
  mortality at 10 mg/kg: 100%
Plutella xylostella
  mortality at 200 mg/kg: 60%
Tetranychus cinnabarinus [7]
  mortality at 1 mg/kg: 70%
Tetranychus cinnabarinus [8]
  mortality at 2.5 mg/kg: 80%
Tetranychus cinnabarinus [9]
  mortality at 1 mg/kg: 50%
Tetranychus cinnabarinus [3]
  mortality at 5 mg/kg: 100%
Tetranychus cinnabarinus [10]
  mortality at 0.5 mg/kg: 20%
Tetranychus cinnabarinus [11]
  mortality at 2.5 mg/kg: 100%
Tetranychus cinnabarinus [12]
  mortality at 0.5 mg/kg: 50%
Tetranychus cinnabarinus [4]
  mortality at 5 mg/kg: 90%

## Cc1cc(C)c(C2=C(OC(=O)C(=O)Oc3ccc(Cl)cc3)C3(CCCC3)OC2=O)c(C)c1
Mythimna separata [1]
  mortality at 600 mg/kg: 70%
Tetranychus cinnabarinus [13]
  mortality at 0.25 mg/kg: 60%
Helicoverpa armigera
  mortality at 600 mg/kg: 30%
Ostrinia nubilalis
  mortality at 600 mg/kg: 50%
Tetranychus cinnabarinus [2]
  mortality at 10 mg/kg: 100%
Tetranychus cinnabarinus [7]
  mortality at 1 mg/kg: 90%
Tetranychus cinnabarinus [8]
  mortality at 2.5 mg/kg: 70%
Tetranychus cinnabarinus [9]
  mortality at 1 mg/kg: 60%
Tetranychus cinnabarinus [3]
  mortality at 5 mg/kg: 100%
Tetranychus cinnabarinus [10]
  mortality at 0.5 mg/kg: 0%
Tetranychus cinnabarinus [11]
  mortality at 2.5 mg/kg: 100%
Tetranychus cinnabarinus [12]
  mortality at 0.5 mg/kg: 80%
Tetranychus cinnabarinus [4]
  mortality at 5 mg/kg: 90%

## Cc1cc(C)c(C2=C(OC(=O)C(=O)Oc3ccc(C(C)(C)C)cc3)C3(CCCC3)OC2=O)c(C)c1
Mythimna separata [1]
  mortality at 600 mg/kg: 80%
Helicoverpa armigera
  mortality at 600 mg/kg: 10%
Ostrinia nubilalis
  mortality at 600 mg/kg: 10%
Tetranychus cinnabarinus [2]
  mortality at 10 mg/kg: 100%
Tetranychus cinnabarinus [7]
  mortality at 1 mg/kg: 50%
Tetranychus cinnabarinus [8]
  mortality at 2.5 mg/kg: 90%
Tetranychus cinnabarinus [9]
  mortality at 1 mg/kg: 60%
Tetranychus cinnabarinus [3]
  mortality at 5 mg/kg: 90%
Tetranychus cinnabarinus [10]
  mortality at 0.5 mg/kg: 40%
Tetranychus cinnabarinus [11]
  mortality at 2.5 mg/kg: 70%
Tetranychus cinnabarinus [4]
  mortality at 5 mg/kg: 90%

## CCN(CC)C(=O)C(=O)OC1=C(c2c(C)cc(C)cc2C)C(=O)OC12CCCC2
Mythimna separata [5]
  mortality at 50 mg/kg: 40%
Helicoverpa armigera
  mortality at 600 mg/kg: 20%
Ostrinia nubilalis
  mortality at 600 mg/kg: 30%
Mythimna separata [6]
  mortality at 100 mg/kg: 100%
Tetranychus cinnabarinus [2]
  mortality at 10 mg/kg: 100%
Plutella xylostella
  mortality at 200 mg/kg: 85%
Tetranychus cinnabarinus [7]
  mortality at 1 mg/kg: 60%
Tetranychus cinnabarinus [8]
  mortality at 2.5 mg/kg: 90%
Tetranychus cinnabarinus [9]
  mortality at 1 mg/kg: 70%
Tetranychus cinnabarinus [3]
  mortality at 5 mg/kg: 100%
Tetranychus cinnabarinus [11]
  mortality at 2.5 mg/kg: 100%
Tetranychus cinnabarinus [12]
  mortality at 0.5 mg/kg: 0%
Tetranychus cinnabarinus [4]
  mortality at 5 mg/kg: 100%

## Cc1cc(C)c(C2=C(OC(=O)C(=O)N(C(C)C)C(C)C)C3(CCCC3)OC2=O)c(C)c1
Tetranychus cinnabarinus [14]
  mortality at 0.05 mg/kg: 10%
Mythimna separata [1]
  mortality at 600 mg/kg: 50%
Tetranychus cinnabarinus [13]
  mortality at 0.25 mg/kg: 80%
Helicoverpa armigera
  mortality at 600 mg/kg: 40%
Tetranychus cinnabarinus [15]
  mortality at 0.1 mg/kg: 40%
Ostrinia nubilalis
  mortality at 600 mg/kg: 80%
Tetranychus cinnabarinus [2]
  mortality at 10 mg/kg: 100%
Tetranychus cinnabarinus [7]
  mortality at 1 mg/kg: 100%
Tetranychus cinnabarinus [16]
  LC50: 0.1147 mg/kg
Tetranychus cinnabarinus [8]
  mortality at 2.5 mg/kg: 40%
Tetranychus cinnabarinus [17]
  RatioLC50: 1.4
Tetranychus cinnabarinus [3]
  mortality at 5 mg/kg: 100%
Tetranychus cinnabarinus [18]
  Ratio: 25
Tetranychus cinnabarinus [11]
  mortality at 2.5 mg/kg: 100%
Tetranychus cinnabarinus [12]
  mortality at 0.5 mg/kg: 100%
Tetranychus cinnabarinus [4]
  mortality at 5 mg/kg: 80%

## Cc1cc(C)c(C2=C(OC(=O)C(=O)N3CCCCC3)C3(CCCC3)OC2=O)c(C)c1
Tetranychus cinnabarinus [14]
  mortality at 0.05 mg/kg: 30%
Mythimna separata [1]
  mortality at 600 mg/kg: 40%
Tetranychus cinnabarinus [13]
  mortality at 0.25 mg/kg: 100%
Helicoverpa armigera
  mortality at 600 mg/kg: 30%
Tetranychus cinnabarinus [15]
  mortality at 0.1 mg/kg: 60%
Ostrinia nubilalis
  mortality at 600 mg/kg: 40%
Tetranychus cinnabarinus [2]
  mortality at 10 mg/kg: 100%
Tetranychus cinnabarinus [7]
  mortality at 1 mg/kg: 100%
Tetranychus cinnabarinus [16]
  LC50: 0.0675 mg/kg
Tetranychus cinnabarinus [8]
  mortality at 2.5 mg/kg: 70%
Tetranychus cinnabarinus [17]
  RatioLC50: 2.3
Tetranychus cinnabarinus [3]
  mortality at 5 mg/kg: 100%
Tetranychus cinnabarinus [18]
  Ratio: 25
Tetranychus cinnabarinus [11]
  mortality at 2.5 mg/kg: 100%
Tetranychus cinnabarinus [12]
  mortality at 0.5 mg/kg: 100%
Tetranychus cinnabarinus [4]
  mortality at 5 mg/kg: 90%
